This passage reports inhibition, IC50 and Activity results from ChEMBL document CHEMBL4411287, “Discovery and optimization of a series of 3-substituted indazole derivatives as multi-target kinase inhibitors for the treatment of lung squamous cell carcinoma” (Eur J Med Chem, 2019).

Experiment [1] deals with T1, Discoidin domain-containing receptor 2 (Homo sapiens) (UniProt Q16832).
T1 sequence (whole entry): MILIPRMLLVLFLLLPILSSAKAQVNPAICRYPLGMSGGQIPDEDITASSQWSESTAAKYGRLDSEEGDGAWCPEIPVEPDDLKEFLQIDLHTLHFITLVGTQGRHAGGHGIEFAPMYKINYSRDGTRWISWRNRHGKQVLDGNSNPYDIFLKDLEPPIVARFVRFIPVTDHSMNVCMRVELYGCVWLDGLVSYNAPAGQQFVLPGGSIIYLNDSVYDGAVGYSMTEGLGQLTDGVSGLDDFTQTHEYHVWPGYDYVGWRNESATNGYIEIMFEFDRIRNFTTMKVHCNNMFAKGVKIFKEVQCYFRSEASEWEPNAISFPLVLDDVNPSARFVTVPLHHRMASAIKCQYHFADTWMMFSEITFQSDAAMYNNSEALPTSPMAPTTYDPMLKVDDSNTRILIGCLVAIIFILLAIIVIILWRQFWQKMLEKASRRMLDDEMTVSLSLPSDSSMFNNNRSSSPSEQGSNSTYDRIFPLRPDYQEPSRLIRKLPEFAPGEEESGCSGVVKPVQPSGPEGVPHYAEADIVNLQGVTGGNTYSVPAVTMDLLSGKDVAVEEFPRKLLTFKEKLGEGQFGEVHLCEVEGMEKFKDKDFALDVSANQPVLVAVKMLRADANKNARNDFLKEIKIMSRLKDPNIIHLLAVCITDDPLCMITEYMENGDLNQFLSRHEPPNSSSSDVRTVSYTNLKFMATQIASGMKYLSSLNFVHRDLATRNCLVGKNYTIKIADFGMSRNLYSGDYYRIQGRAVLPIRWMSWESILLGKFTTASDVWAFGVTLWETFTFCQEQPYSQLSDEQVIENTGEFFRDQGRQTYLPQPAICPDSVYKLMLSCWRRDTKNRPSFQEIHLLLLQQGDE
As to the kind of experiment: Inhibition of DDR2 (unknown origin) at 1000 nM using poly (Glu, Tyr) 4:1 substrate after 60 mins by ELISA relative to control. Put shortly: (§1)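 ELISA with purified recombinant DDR2 on poly(Glu,Tyr) 4:1 precoated at 20 µg/mL. 10 µM ATP in HEPES pH 7.4 buffer with MgCl2, MnCl2, Na3VO4 and DTT, 1% DMSO; 60 min at 37 °C. Phosphotyrosine detected by PY99 and HRP anti-mouse IgG with o-phenylenediamine at A490. Inhibition = 1−A490/A490control; two separate experiments.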
In general terms: An ELISA detects its analyte on a solid surface through an enzyme-linked reagent.

The target of experiment [2] is T1, Discoidin domain-containing receptor 2 (Homo sapiens). As to the kind of experiment: Inhibition of DDR2 (unknown origin) at 100 nM using poly (Glu, Tyr) 4:1 substrate after 60 mins by ELISA relative to control. The essentials: as §1
The target in experiment [3] is T2, Discoidin domain-containing receptor 2 (Homo sapiens, UniProt Q16832).
T2 sequence (Q16832 whole entry): T1 sequence (whole entry)
In words: Inhibition of DDR2 (unknown origin) using poly (Glu, Tyr) 4:1 substrate after 60 mins by ELISA.

Experiment [4] relates to KG-1. As to the kind of experiment: Antiproliferative activity against human KG1 cells after 72 hrs by CCK8 assay. Conditions: KG-1, 72 h. (In general: Formazan colour is commonly taken as a measure of viable cells.)
Experiment [5] deals with NCI-H2286. In words: Antiproliferative activity against human NCI-H2286 cells at 100 nM after 72 hrs by CCK8 assay relative to control. The format is functional.
In experiment [6] the test system is NCI-H2286. In words: Antiproliferative activity against human NCI-H2286 cells after 72 hrs by CCK8 assay. Particulars: NCI-H2286, 72 h.

pIC50: −log10 of the molar value.

The term inhibition denotes the relative decrease from the control value, in per cent. A lower inhibition goes with little suppression. The term pIC50 denotes −log10 of the IC50, conventionally taken in molar units. A high value points to a small IC50.

With `Nc1n[nH]c2ccc(-c3cccc(NC(=O)c4cccc(C(F)(F)F)c4)c3)cc12`, the inhibition in experiment [1] was found to be 35.9%; in experiment [2] it was 13.1%.

In experiment [3], `CCN1CCN(Cc2cc(NC(=O)c3ccc(C)c(-c4ccc5cn[nH]c5c4)c3)cc(C(F)(F)F)c2)CC1` showed a pIC50 of 8.41. On the same count and under the same terms, in the case of `O=C(Nc1ccc(F)c(-c2ccc3cn[nH]c3c2)c1)c1cccc(C(F)(F)F)c1` it was 7.19. In the case of `Cc1ccc(-c2ccc3cn[nH]c3c2)cc1NC(=O)c1cccc(C(F)(F)F)c1`, the inhibition in experiment [2] was determined as 37.3%.

As to `Cc1ccc(NC(=O)c2cccc(C(F)(F)F)c2)cc1-c1ccc2cn[nH]c2c1`, the pIC50 in experiment [3] was 8.26. Regarding `Cc1ccc(C(=O)Nc2cccc(C(F)(F)F)c2)cc1-c1ccc2c(-c3cnn(C(C)C)c3)n[nH]c2c1`, the pIC50 is 6.34 in experiment [4] and 8.11 in experiment [3]. The same compound returned an Activity in experiment [5] of 31%. In turn, `Cc1ccc(C(=O)NCc2cccc(C(F)(F)F)c2)cc1-c1ccc2cn[nH]c2c1` showed a pIC50 in experiment [3] of 8.10.

As to `Cc1ccc(C(=O)Nc2cccc(C(F)(F)F)c2)cc1-c1ccc2c(-c3cnn(C4CCOC4)c3)n[nH]c2c1` (configuration not stated), the pIC50 was 6.52 in experiment [4], 8.21 in experiment [3] and 7.16 in experiment [6].

As for `Cc1ccc(C(=O)Nc2cccc(C(F)(F)F)c2)cc1-c1ccc2c(-c3ccc(C(=O)N4CCN(C)CC4)cc3)n[nH]c2c1`, the pIC50 in experiment [4] was 6.52; in experiment [3], 8.19. This compound yielded an Activity in experiment [5] of 45%. In experiment [3], `Cc1ccc(C(=O)Nc2cccc(C(C)C)c2)cc1-c1ccc2cn[nH]c2c1` had a negative logarithm of the IC50 (pIC50) of 8.92. The compound `Cc1cc(NC(=O)c2cccc(C(F)(F)F)c2)cc(-c2ccc3cn[nH]c3c2)c1` showed an inhibition in experiment [2] of 27.4%. In turn, `Cc1ccc(C(=O)Nc2ccc(N3CCN(C)CC3)cc2)cc1-c1ccc2cn[nH]c2c1` came in with an inhibition in experiment [2] of 25.8%. `COc1ccc(NC(=O)c2cccc(C(F)(F)F)c2)cc1-c1ccc2cn[nH]c2c1` had a pIC50 in experiment [3] of 7.17. Consider `CCn1cc(-c2n[nH]c3cc(-c4cc(C(=O)Nc5cccc(C(F)(F)F)c5)ccc4C)ccc23)cn1`, for which the pIC50 in experiment [4] was 6.59; in experiment [3], 8.59; in experiment [6] it was 7.70. In turn, `Cc1c(NC(=O)c2cccc(C(F)(F)F)c2)cccc1-c1ccc2cn[nH]c2c1` registered an inhibition in experiment [2] of 41.8%. Consider `Cc1ccc(C(=O)Nc2cccc(C(F)(F)F)c2)cc1-c1ccc2c(-c3cnn(C4CCCCO4)c3)n[nH]c2c1` (configuration not stated), for which the results for the pIC50 in experiment [4] and in experiment [3] were 6.92 and 8.28, respectively. In experiment [5], this compound showed an Activity of 45%. Take `O=C(Nc1cccc(C(F)(F)F)c1)c1cccc(-c2ccc3cn[nH]c3c2)c1`: the inhibition was determined as 84.7% in experiment [1] and 58.2% in experiment [2].

Consider `Nc1n[nH]c2cc(-c3cccc(NC(=O)c4cccc(C(F)(F)F)c4)c3)ccc12`, for which the inhibition in experiment [1] was 24.8%; in experiment [2] it was 22.8%. Consider `Cc1ccc(C(=O)Nc2cccc(C(F)(F)F)c2)cc1-c1ccc2c(-c3cnn(CCO)c3)n[nH]c2c1`, for which the pIC50 in experiment [4] was 6.76; in experiment [3] it was 8.54. For the same compound, the Activity in experiment [5] worked out at 35%. As to `Cc1ccc(C(=O)Nc2cccc(C(F)(F)F)c2)cc1-c1ccc2c(-c3ccc(CN4CCN(C)CC4)cc3)n[nH]c2c1`, the pIC50 was 6.92 in experiment [4] and 8.21 in experiment [3]. In experiment [5], this compound displayed an Activity of 13%.
